# From ChEMBL document CHEMBL4049460, “Trisubstituted Imidazoles with a Rigidized Hinge Binding Motif Act As Single Digit nM Inhibitors of Clinically Relevant EGFR L858R/T790M and L858R/T790M/C797S Mutants: An Example of Target Hopping” (J Med Chem, 2017)
# pKd: −log10 of the molar value.
# Legend:
# [1] = molecular target: Serine/threonine-protein kinase 25 (Homo sapiens) (UniProt O00506); assay: Inhibition of STK25 (unknown origin) assessed as residual activity at 1 uM in presence of [33-gamma]-ATP after 60 mins by scintillation counting method relative to control
# [2] = species on record: Homo sapiens; assay: (§1) Inhibition of recombinant human N-terminally GST-His6 tagged EGFR 746-750 deletion mutant (M672 to A1210 residues) C-terminal fragment harboring 3C cleavage site expressed in Baculovirus infected Sf9 cells assessed as residual activity at 1 uM in presence of [33-gamma]-ATP after 60 mins by scintillation counting method relative to control
# [3] = test system: Epidermal growth factor receptor (Homo sapiens), P00533 [T790M]; assay: as §1, with “T790M” for “746-750 deletion”, “(H672” for “(M672”
# [4] = species on record: Homo sapiens; assay: as §1, with “del 747-749/A750P” for “746-750 deletion”, “(H672” for “(M672”
# [5] = molecular target: Mitogen-activated protein kinase kinase kinase kinase 5 (Homo sapiens) (UniProt Q9Y4K4); assay: Inhibition of MAP4K5 (unknown origin) assessed as residual activity at 1 uM in presence of [33-gamma]-ATP after 60 mins by scintillation counting method relative to control
# [6] = molecular target: T1, Epidermal growth factor receptor (Homo sapiens, UniProt P00533, L858R/T790M); assay: Binding affinity to human EGFR L858R/T790M double mutant (669 to 1011 residues) expressed in mammalian system incubated for 1 hr
# Summary of the method: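 Competition binding of inhibitor against an immobilized active-site-directed ligand; Kd read out. Compound and kinase combined and equilibrated for 1 h without dilution (study arm C).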
# [7] = molecular target: MAP kinase-activated protein kinase 2 (Homo sapiens) (UniProt P49137); assay: Inhibition of recombinant full-length human MAPKAPK2 (M1 to L370 residues) expressed in Baculovirus infected Sf9 cells assessed as residual activity at 1 uM in presence of [33-gamma]-ATP after 60 mins by scintillation counting method relative to control
# [8] = molecular target: EGFR (wild-type) (Homo sapiens, UniProt P00533); assay: as §1, with “recombinant wild-type” for “recombinant”, “(H672” for “746-750 deletion mutant (M672”; details: read-out: Activity
# [9] = molecular target: Tyrosine-protein kinase Tec (Homo sapiens) (UniProt P42680); assay: Inhibition of TEC (unknown origin) assessed as residual activity at 1 uM in presence of [33-gamma]-ATP after 60 mins by scintillation counting method relative to control
# [10] = species on record: Homo sapiens; assay: as §1, with “del 752-759” for “746-750 deletion”, “(H672” for “(M672”
# [11] = molecular target: Serine/threonine-protein kinase 26 (Homo sapiens) (UniProt Q9P289); assay: Inhibition of recombinant full-length human MST4 (M1 to P416 residues) harboring thrombin cleavage site expressed in Baculovirus infected Sf9 cells assessed as residual activity at 1 uM in presence of [33-gamma]-ATP after 60 mins by scintillation counting method relative to control
# [12] = molecular target: Casein kinase I isoform delta (Homo sapiens) (UniProt P48730); assay: Inhibition of CK1 delta (unknown origin) assessed as residual activity at 1 uM in presence of [33-gamma]-ATP after 60 mins by scintillation counting method relative to control
# [13] = molecular target: T1, Epidermal growth factor receptor; assay: Binding affinity to human EGFR L858R/T790M double mutant (669 to 1011 residues) expressed in mammalian system preincubated for 1 hr followed by 30 fold dilution measured after 5 hrs
# Summary of the method: (§2)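 Competition binding against an immobilized active-site-directed ligand; Kd read out. Compound and kinase combined and equilibrated 1 h, then diluted 30-fold in reaction buffer and equilibrated a further 5 h (study arm B).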
# [14] = molecular target: Epidermal growth factor receptor (Homo sapiens, UniProt P00533); assay: Binding affinity to wild-type human EGFR (669 to 1011 residues) expressed in bacterial system preincubated for 1 hr followed by 30 fold dilution measured after 5 hrs; assay type: ADME; summary of the method: as §2
# [15] = molecular target: Misshapen-like kinase 1 (Homo sapiens) (UniProt Q8N4C8); assay: Inhibition of recombinant human N-terminally GST-HIS6 tagged MINK1 (M1 to E320 residues) harboring 3C-cleavage site expressed in Baculovirus infected Sf9 cells assessed as residual activity at 1 uM in presence of [33-gamma]-ATP after 60 mins by scintillation counting method relative to control
# [16] = molecular target: Receptor tyrosine-protein kinase erbB-4 (Homo sapiens) (UniProt Q15303); assay: as §1, with “ERBB4 (R676” for “EGFR 746-750 deletion mutant (M672”, “V1307” for “A1210”, “thrombin” for “3C”
# [17] = molecular target: Cytoplasmic tyrosine-protein kinase BMX (Homo sapiens) (UniProt P51813); assay: Inhibition of BMX (unknown origin) assessed as residual activity at 1 uM in presence of [33-gamma]-ATP after 60 mins by scintillation counting method relative to control
# [18] = species on record: Homo sapiens; assay: as §1, with “del 747-752/P753S” for “746-750 deletion”, “(H672” for “(M672”
# [19] = molecular target: Mitogen-activated protein kinase kinase kinase kinase 4 (Homo sapiens) (UniProt O95819); assay: Inhibition of recombinant human N-terminally GST-His6 tagged MAP4K4 (A7 to W1320 residues) harboring 3C-cleavage site expressed in Baculovirus infected Sf9 cells assessed as residual activity at 1 uM in presence of [33-gamma]-ATP after 60 mins by scintillation counting method relative to control
# [20] = test system: Epidermal growth factor receptor (Homo sapiens), P00533 [L861Q]; assay: as §1, with “L861Q” for “746-750 deletion”, “(H672” for “(M672”
# MAP kinase-activated protein kinase 2 (Homo sapiens), sequence (P49137 whole entry, looked up, the tested form may be a part): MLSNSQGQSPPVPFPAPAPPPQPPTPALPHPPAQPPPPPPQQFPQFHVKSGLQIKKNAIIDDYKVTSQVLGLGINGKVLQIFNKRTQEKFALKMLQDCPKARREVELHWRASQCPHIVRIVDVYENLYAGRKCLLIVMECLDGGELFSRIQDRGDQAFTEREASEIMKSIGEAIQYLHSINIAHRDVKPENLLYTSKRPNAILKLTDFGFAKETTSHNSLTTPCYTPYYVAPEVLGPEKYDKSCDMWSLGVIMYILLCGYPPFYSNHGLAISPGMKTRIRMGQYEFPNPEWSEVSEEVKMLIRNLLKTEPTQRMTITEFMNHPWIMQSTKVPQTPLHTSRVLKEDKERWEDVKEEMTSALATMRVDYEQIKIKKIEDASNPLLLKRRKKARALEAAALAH
# Receptor tyrosine-protein kinase erbB-4 (Homo sapiens), sequence (Q15303 whole entry): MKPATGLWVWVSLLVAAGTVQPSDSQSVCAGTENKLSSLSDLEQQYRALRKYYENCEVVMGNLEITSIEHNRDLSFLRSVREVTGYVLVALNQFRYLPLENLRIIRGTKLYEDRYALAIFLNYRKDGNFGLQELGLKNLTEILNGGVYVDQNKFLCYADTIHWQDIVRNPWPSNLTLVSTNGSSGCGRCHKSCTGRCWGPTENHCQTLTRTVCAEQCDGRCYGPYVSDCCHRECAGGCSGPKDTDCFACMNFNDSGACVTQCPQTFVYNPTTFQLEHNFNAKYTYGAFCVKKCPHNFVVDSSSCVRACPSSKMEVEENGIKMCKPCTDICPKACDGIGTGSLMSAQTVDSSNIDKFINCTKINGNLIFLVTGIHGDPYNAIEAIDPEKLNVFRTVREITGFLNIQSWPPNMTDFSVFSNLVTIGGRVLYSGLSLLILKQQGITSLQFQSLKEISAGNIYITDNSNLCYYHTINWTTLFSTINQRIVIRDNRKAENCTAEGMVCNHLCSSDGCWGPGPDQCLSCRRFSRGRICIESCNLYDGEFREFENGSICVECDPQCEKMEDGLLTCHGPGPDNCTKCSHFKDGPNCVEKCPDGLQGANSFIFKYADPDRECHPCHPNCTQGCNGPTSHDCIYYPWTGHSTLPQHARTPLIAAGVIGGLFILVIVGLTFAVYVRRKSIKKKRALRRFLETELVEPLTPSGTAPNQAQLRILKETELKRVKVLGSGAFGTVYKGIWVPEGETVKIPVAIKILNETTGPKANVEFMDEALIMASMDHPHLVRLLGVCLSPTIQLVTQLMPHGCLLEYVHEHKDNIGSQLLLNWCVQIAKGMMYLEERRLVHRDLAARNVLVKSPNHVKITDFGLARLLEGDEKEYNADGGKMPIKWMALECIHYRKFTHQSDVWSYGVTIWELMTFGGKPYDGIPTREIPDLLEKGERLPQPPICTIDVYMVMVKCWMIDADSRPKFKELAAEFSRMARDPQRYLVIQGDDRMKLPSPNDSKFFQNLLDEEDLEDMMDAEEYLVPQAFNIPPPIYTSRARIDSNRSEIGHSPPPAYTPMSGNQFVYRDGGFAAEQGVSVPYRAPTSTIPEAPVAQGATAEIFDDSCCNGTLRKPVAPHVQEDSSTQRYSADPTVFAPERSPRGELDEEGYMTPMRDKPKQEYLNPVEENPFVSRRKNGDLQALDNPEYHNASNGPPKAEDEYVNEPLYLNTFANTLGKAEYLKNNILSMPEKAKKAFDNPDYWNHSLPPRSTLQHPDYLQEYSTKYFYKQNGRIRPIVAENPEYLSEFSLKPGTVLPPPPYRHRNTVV
# Misshapen-like kinase 1 (Homo sapiens), sequence (Q8N4C8 whole entry, looked up, the tested form may be a part): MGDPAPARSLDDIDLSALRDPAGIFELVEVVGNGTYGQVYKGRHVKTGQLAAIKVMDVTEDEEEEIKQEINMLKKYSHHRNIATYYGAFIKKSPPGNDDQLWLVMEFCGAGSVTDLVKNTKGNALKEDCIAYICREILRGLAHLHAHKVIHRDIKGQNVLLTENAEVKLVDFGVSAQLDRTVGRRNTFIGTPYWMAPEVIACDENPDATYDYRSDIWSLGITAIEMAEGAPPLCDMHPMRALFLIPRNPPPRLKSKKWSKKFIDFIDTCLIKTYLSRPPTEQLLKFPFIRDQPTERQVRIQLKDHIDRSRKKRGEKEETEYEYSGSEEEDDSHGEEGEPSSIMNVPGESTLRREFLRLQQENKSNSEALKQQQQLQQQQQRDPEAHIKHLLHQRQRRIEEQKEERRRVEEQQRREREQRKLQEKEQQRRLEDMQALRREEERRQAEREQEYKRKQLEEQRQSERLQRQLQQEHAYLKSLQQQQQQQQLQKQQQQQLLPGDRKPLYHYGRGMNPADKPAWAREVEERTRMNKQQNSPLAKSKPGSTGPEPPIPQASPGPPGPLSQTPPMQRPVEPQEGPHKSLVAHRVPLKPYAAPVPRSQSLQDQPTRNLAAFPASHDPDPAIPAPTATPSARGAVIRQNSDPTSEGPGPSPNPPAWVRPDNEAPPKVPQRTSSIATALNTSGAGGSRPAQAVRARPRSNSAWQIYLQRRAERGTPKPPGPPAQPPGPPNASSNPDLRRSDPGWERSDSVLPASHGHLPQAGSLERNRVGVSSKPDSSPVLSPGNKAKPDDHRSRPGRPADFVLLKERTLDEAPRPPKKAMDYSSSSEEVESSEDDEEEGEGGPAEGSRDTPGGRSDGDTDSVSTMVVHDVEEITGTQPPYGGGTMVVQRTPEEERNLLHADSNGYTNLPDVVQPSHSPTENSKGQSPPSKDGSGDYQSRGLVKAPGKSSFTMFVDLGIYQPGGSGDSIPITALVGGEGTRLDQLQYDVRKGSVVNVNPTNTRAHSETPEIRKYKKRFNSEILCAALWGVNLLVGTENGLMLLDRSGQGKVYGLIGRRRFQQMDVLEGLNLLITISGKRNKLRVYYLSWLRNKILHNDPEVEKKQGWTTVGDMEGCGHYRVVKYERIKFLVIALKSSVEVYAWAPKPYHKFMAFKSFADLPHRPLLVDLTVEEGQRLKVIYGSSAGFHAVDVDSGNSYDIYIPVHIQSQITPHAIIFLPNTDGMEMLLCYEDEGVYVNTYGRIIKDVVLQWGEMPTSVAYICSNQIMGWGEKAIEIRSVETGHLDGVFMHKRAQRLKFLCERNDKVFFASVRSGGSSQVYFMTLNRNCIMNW
# Serine/threonine-protein kinase 26 (Homo sapiens), sequence (Q9P289 2-416 limits assumed): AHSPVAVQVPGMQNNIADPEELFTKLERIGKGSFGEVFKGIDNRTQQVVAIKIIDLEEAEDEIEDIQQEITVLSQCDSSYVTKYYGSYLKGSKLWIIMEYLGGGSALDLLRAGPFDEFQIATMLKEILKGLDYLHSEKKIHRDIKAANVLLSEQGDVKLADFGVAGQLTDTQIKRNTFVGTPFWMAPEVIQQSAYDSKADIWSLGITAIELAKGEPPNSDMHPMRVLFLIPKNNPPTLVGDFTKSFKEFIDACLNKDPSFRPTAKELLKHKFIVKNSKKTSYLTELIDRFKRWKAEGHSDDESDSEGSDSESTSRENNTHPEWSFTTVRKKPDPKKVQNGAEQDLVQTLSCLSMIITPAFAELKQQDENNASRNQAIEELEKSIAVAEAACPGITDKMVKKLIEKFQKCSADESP
# Tyrosine-protein kinase Tec (Homo sapiens), sequence (P42680 whole entry): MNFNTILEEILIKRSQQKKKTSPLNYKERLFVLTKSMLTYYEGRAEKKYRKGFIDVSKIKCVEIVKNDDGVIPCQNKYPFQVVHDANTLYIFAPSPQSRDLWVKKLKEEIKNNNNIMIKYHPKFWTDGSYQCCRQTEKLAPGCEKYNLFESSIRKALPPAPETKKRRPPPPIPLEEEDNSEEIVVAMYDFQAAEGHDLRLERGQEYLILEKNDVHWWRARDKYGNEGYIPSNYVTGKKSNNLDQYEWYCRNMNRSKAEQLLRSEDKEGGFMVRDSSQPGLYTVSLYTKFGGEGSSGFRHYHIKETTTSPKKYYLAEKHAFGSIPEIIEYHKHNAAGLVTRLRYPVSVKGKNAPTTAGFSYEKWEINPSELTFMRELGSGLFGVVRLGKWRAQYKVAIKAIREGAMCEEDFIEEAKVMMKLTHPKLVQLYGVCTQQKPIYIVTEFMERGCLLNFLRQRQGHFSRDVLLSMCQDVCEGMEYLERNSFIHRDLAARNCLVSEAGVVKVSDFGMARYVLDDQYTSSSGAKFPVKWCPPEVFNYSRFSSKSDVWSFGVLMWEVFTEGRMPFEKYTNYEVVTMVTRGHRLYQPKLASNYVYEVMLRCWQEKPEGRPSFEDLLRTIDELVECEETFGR
# Cytoplasmic tyrosine-protein kinase BMX (Homo sapiens), sequence (P51813 whole entry): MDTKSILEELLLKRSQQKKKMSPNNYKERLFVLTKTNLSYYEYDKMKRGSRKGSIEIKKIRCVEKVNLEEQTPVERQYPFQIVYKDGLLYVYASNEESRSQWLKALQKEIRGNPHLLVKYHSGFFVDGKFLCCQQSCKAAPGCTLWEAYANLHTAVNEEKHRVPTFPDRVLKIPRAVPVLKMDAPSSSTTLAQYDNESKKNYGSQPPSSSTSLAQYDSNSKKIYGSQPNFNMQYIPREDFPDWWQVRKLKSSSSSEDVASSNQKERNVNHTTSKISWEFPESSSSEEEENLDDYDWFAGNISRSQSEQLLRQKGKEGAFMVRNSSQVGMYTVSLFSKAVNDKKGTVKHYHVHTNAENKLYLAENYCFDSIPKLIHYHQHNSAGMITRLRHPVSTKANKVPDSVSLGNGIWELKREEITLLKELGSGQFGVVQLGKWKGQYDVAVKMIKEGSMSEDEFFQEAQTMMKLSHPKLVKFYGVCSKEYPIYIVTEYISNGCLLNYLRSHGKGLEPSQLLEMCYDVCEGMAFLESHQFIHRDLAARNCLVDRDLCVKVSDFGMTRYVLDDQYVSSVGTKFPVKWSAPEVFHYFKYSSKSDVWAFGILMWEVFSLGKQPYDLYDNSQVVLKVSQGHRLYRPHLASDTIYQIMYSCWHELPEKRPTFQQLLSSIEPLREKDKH
compound,measurement,setting,value
C=CC(=O)Nc1cccc(-c2c[nH]c3nccc(-c4[nH]c(CCCO)nc4-c4ccc(F)cc4)c23)c1,Activity,[1],49%
same,Activity,[2],3%
same,Activity,[3],12%
same,Activity,[4],6%
same,Activity,[5],2%
same,pKd,[6],7.89
same,Activity,[7],48%
same,"activity at 1 h, 1 µM",[8],5%
same,Activity,[9],33%
same,Activity,[10],6%
same,Activity,[11],47%
same,Activity,[12],47%
same,pKd,[13],7.85
same,pKd,[14],8.47
same,Activity,[15],5%
same,Activity,[16],4%
same,Activity,[17],17%
same,Activity,[18],4%
same,Activity,[19],1%
same,Activity,[20],3%
